Laboratory results reported in ChEMBL document CHEMBL1125612, “Synthesis and biological activity of D3-trishomocubyl-4-amines” (J Med Chem, 1991).

What was measured:
Mus musculus [1] = experiment: Anti-oxotremorine activity (anticholinergic property) and reduction of tremor in mice at a dose of 3 mg/kg.; assay type: functional
Mus musculus [2] = experiment: Anti-oxotremorine activity (anticholinergic property) and reduction of salivation in mice at a dose of 3 mg/kg.; assay type: functional
Mus musculus [3] = experiment: Anti-oxotremorine activity (anticholinergic property) and reduction of tremor in mice at a dose of 100 mg/kg.; assay type: functional
How it was run: (§1)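 Male CD-1 mice, food withheld 18 h, water ad libitum except during observation. Compound in 1% tragacanth given orally (10 mL/kg) to groups of 10 at 100, 30 or 10 mg/kg. Oxotremorine 0.4 mg/kg i.p. 30 min later. Salivation and tremor each scored 0-3 at 10, 20 and 30 min after oxotremorine. Mean score ±SEM.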

Mus musculus [4] = experiment: Anti-oxotremorine activity (anticholinergic property) and reduction of salivation in mice at a dose of 100 mg/kg.; assay type: functional; how it was run: as §1
Mus musculus [5] = species on record: Mus musculus; experiment: Anticataleptic activity for reversing the reserpine-induced catalepsy in mice.; assay type: functional
How it was run: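 Male CD-1 mice fasted 18 h, given reserpine 5 mg/kg i.p. 4 h before oral compound (1% tragacanth, 10 mL/kg; 100, 30, 10 mg/kg; groups of five).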

Mus musculus [6] = experiment: Anti-oxotremorine activity (anticholinergic property) and reduction of tremor in mice at a dose of 30 mg/kg.; assay type: functional
How it was run: (§2)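 Male CD-1 mice, food-deprived 18 h, with water ad libitum except during observation. Groups of 10 received oral treatment in 1% tragacanth at 10 mL/kg. Test agents were dosed at 100, 30 or 10 mg/kg; the reference standard or vehicle was given instead where used. Oxotremorine 0.4 mg/kg i.p. followed 30 min later. Tremor and salivation were each scored 0-3 at 10, 20 and 30 min, reported as mean score ± SEM.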

Mus musculus [7] = experiment: Anti-oxotremorine activity (anticholinergic property) and reduction of salivation in mice at a dose of 30 mg/kg.; assay type: functional; how it was run: as §2
[8] = Acute toxicity in mice (24 hours).; assay type: organism-based; conditions: mouse, in vivo
Mus musculus [9] = experiment: Anti-oxotremorine activity (anticholinergic property) and reduction of salivation in mice at a dose of 10 mg/kg.; assay type: functional; how it was run: as §1
Mus musculus [10] = experiment: Anti-oxotremorine activity (anticholinergic property) and reduction of tremor in mice at a dose of 10 mg/kg.; assay type: functional; how it was run: as §1

## CN1[C@@H]2CC[C@H]1C[C@@H](OC(=O)C(CO)c1ccccc1)C2 (stereo not given in full) [ATROPINE]
Mus musculus [1]
  Mean score: 0.5
Mus musculus [2]
  Mean score: 0

## NC12CC3CC(CC(C3)C1)C2 [AMANTADINE]
Mus musculus [3]
  Mean score: 1.7
Mus musculus [4]
  Mean score: 1.1
Mus musculus [5]
  ED50: 17 mg/kg

## CC12C3CC4C5C[C@H]([C@H](C53)[C@@H]1NCc1ccccc1)[C@@H]42 (stereo not given in full)
Mus musculus [6]
  Mean score: 1.5
Mus musculus [7]
  Mean score: 1.5
[8]
  LD50 at 24 h: > 1000 mg/kg
Mus musculus [5]
  ED50: 34 mg/kg

## CCCCN[C@H]1[C@H]2C3C4C[C@H]2[C@H]2C4CC3C21C (stereo not given in full)
[8]
  LD50 at 24 h: 150 mg/kg
Mus musculus [9]
  Mean score: 1.2
Mus musculus [10]
  Mean score: 1.2
Mus musculus [5]
  ED50: 15 mg/kg

## N[C@H]1[C@H]2C3C4C[C@H]2[C@H]2C4CC3C21c1ccccc1 (stereo not given in full)
Mus musculus [6]
  Mean score: 1.6
Mus musculus [7]
  Mean score: 1.2
[8]
  LD50 at 24 h: 681 mg/kg
Mus musculus [5]
  ED50: 16 mg/kg

## CC12C3CC4C5C[C@H]([C@H](C53)[C@@H]1NCCc1ccccc1)[C@@H]42 (stereo not given in full)
Mus musculus [6]
  Mean score: 1.3
Mus musculus [7]
  Mean score: 1.3
[8]
  LD50 at 24 h: > 1000 mg/kg
Mus musculus [5]
  ED50: 150 mg/kg

## CCN[C@H]1[C@H]2C3C4C[C@H]2[C@H]2C4CC3C21c1ccccc1 (stereo not given in full)
[8]
  LD50 at 24 h: 261 mg/kg
Mus musculus [9]
  Mean score: 1
Mus musculus [10]
  Mean score: 1.3
Mus musculus [5]
  ED50: 14 mg/kg
